These results are taken from ChEMBL document CHEMBL3259629, “Discovery and optimization of piperidyl-1,2,3-triazole ureas as potent, selective, and in vivo-active inhibitors of α/β-hydrolase domain containing 6 (ABHD6)” (J Med Chem, 2013).

Active and inactive are the calls of the source. No cut-off for these calls is given here.

In assay [1] the target is T1, Fatty-acid amide hydrolase 1 (Mus musculus) (UniProt O08914).
T1 sequence (whole entry): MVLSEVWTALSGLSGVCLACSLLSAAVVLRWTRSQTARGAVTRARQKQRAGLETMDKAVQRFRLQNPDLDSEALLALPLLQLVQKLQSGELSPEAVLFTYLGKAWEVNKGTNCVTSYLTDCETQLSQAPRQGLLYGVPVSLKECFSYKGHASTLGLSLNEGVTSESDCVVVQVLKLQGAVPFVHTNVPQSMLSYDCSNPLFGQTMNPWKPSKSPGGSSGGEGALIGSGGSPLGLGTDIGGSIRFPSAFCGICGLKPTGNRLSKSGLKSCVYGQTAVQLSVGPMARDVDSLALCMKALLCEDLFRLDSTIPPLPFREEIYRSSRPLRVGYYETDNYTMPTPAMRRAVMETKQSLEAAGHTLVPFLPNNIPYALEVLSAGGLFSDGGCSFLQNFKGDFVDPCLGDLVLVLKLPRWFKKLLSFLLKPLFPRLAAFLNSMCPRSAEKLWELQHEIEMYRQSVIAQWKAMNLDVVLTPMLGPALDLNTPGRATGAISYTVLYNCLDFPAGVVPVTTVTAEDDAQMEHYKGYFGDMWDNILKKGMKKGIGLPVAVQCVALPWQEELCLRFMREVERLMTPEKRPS
As to the kind of experiment: Inhibition of mouse brain FAAH at 10 uM after 30 mins by FP-rhodamine ABPP-based SDS-PAGE analysis relative to control.

The target of assay [2] is T2, Monoacylglycerol lipase ABHD6 (Mus musculus) (UniProt Q8R2Y0).
T2 sequence (whole entry): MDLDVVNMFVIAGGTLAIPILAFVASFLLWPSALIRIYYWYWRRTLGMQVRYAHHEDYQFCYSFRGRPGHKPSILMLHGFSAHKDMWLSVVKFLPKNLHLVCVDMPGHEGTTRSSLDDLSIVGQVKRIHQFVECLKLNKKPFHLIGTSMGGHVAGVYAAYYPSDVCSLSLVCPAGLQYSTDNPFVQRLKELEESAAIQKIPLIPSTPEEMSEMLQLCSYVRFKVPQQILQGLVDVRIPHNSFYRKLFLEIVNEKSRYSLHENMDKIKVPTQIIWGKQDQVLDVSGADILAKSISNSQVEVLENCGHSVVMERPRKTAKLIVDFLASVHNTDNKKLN
Description: Inhibition of ABHD6 in FP-rhodamine-labelled mouse brain membrane at 10 nM preincubated for 30 mins followed by FP-rhodamine labelling measured after 30 mins by gel-based competitive ABPP assay. Type of assay: tissue-based. The essentials:
(§1)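 Mouse brain membrane proteome (1 mg/mL) preincubated with compound for 30 min at 37 °C, then labelled with FP-rhodamine or HT-01 (1 μM final) for 30 min at 37 °C. Quenched in SDS loading buffer, run on 10% SDS-PAGE and scanned for in-gel fluorescence. Bands assigned by gel migration.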

The target in assay [3] is Acyl-protein thioesterase 1 (Mus musculus) (UniProt P97823). As to the kind of experiment: Inhibition of FP-rhodamine-labelled recombinant mouse LYPLA1 at 1 uM preincubated for 30 mins followed by FP-rhodamine labelling measured after 30 mins by gel-based competitive ABPP assay.
Sequence of Acyl-protein thioesterase 1 (Mus musculus) (P97823 whole entry): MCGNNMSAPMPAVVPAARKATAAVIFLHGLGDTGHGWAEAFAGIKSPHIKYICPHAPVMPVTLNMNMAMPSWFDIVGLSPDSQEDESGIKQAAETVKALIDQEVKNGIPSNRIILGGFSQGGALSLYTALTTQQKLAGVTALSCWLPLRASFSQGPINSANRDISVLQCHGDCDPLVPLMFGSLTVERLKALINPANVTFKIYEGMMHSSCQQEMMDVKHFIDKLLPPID
The target in assay [4] is T3, Acylamino-acid-releasing enzyme (Mus musculus) (UniProt Q8R146).
T3 sequence (whole entry): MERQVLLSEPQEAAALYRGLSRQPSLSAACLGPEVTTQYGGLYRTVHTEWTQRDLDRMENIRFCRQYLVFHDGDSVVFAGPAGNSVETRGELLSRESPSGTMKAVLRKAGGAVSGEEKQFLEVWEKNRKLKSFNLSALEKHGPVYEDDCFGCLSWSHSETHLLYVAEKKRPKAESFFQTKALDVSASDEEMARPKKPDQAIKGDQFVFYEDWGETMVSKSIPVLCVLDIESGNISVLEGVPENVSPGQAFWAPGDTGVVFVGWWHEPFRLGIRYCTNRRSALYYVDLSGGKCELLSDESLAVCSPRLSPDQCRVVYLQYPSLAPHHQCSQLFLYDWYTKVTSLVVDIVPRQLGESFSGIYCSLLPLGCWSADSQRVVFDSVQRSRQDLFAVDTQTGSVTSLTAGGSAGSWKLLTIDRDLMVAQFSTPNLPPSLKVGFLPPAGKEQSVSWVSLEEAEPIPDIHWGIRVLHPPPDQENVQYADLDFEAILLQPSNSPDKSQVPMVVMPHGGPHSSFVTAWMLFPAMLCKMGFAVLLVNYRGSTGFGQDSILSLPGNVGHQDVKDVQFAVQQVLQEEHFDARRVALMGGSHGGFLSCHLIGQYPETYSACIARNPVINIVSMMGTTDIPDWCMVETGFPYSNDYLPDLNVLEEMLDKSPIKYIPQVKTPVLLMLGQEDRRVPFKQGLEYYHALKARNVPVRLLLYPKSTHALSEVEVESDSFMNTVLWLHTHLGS
As to the kind of experiment: Inhibition of FP-rhodamine-labelled recombinant mouse APEH at 10 uM preincubated for 30 mins followed by FP-rhodamine labelling measured after 30 mins by gel-based competitive ABPP assay.

Assay [5] concerns the target Acyl-protein thioesterase 2 (Mus musculus) (UniProt Q9WTL7). Description: Inhibition of FP-rhodamine-labelled recombinant mouse LYPLA2 at 10 uM preincubated for 30 mins followed by FP-rhodamine labelling measured after 30 mins by gel-based competitive ABPP assay.
In assay [6] the target is T3, Acylamino-acid-releasing enzyme (Mus musculus). Description: Inhibition of FP-rhodamine-labelled recombinant mouse APEH at 1 uM preincubated for 30 mins followed by FP-rhodamine labelling measured after 30 mins by gel-based competitive ABPP assay.
Assay [7] deals with T4, Diacylglycerol lipase-beta (Mus musculus) (UniProt Q91WC9).
T4 sequence (whole entry): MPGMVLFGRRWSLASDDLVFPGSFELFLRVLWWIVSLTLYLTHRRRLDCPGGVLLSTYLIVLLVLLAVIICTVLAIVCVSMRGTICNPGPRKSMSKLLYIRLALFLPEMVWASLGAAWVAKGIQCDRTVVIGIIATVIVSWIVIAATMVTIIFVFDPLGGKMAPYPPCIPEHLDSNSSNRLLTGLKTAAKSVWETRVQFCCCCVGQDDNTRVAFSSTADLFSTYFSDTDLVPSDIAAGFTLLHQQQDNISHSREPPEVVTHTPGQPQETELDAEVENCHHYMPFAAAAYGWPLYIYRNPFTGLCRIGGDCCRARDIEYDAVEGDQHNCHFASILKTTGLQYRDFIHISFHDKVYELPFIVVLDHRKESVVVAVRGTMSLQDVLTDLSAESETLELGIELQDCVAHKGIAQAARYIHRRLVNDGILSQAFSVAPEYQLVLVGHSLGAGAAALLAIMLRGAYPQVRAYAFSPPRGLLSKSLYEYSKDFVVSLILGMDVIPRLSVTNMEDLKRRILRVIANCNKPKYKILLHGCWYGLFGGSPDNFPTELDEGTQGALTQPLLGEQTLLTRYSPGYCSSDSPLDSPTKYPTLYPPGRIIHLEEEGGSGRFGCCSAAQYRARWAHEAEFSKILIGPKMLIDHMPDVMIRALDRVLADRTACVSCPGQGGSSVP
As to the kind of experiment: Inhibition of FP-rhodamine-labelled recombinant mouse DAGLbeta expressed in HEK293T cells at 1 uM preincubated for 30 mins followed by FP-rhodamine labelling measured after 30 mins by gel-based competitive ABPP assay. The assay is classed as cell-based. The note with it: HEK-293T. A digest of the protocol:
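Mouse DAGLβ transiently overexpressed in HEK293T. Lysate diluted to 0.3 mg/mL in 50 mM HEPES pH 7.2, 100 mM NaCl, 5 mM CaCl₂, 0.1% Triton X-100, 10% DMSO. Compound preincubated 30 min at 37 °C, then 1 μM probe for 30 min at 37 °C, SDS-PAGE and in-gel fluorescence.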

Assay [8] deals with Acyl-protein thioesterase 2 (Mus musculus) (UniProt Q9WTL7). Description: Inhibition of FP-rhodamine-labelled recombinant mouse LYPLA2 at 1 uM preincubated for 30 mins followed by FP-rhodamine labelling measured after 30 mins by gel-based competitive ABPP assay.
Sequence of Acyl-protein thioesterase 2 (Mus musculus) (Q9WTL7 whole entry): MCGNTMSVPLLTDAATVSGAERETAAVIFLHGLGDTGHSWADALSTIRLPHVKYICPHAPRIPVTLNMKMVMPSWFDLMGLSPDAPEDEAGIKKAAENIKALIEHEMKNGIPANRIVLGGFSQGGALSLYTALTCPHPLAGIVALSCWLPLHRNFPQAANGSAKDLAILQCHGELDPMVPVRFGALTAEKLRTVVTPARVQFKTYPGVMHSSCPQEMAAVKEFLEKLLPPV
The target in assay [9] is Acyl-protein thioesterase 1 (Mus musculus) (UniProt P97823). As to the kind of experiment: Inhibition of FP-rhodamine-labelled recombinant mouse LYPLA1 at 10 uM preincubated for 30 mins followed by FP-rhodamine labelling measured after 30 mins by gel-based competitive ABPP assay.
For assay [10], the target named is T2, Monoacylglycerol lipase ABHD6 (Mus musculus). Description: Inhibition of ABHD6 in FP-rhodamine-labelled mouse brain membrane at 1 nM preincubated for 30 mins followed by FP-rhodamine labelling measured after 30 mins by gel-based competitive ABPP assay. The assay is classed as tissue-based. The essentials:
as §1

As a reminder, the inhibition is the change of the read-out against control, counted positive when it falls. Turning to `O=C(O)c1cccc(-c2ccc(-c3cn(C(=O)N4CCCCC4c4ccccc4)nn3)cc2)c1` (racemic), the inhibition result in assay [1], in assay [3], in assay [4], in assay [5], in assay [6] and in assay [8] was “Active” each time. Further, in assay [9], the inhibition entry is “Active”. For the same molecule, the inhibition in [2] came to 100%; in assay [7], 6%; in assay [10] it was 36%.
